Bridges are numbered along the chain shown (N, C = ends). Where no end group is shown, it is not given here.
What was measured:
[1] = system: marmoset vasopressin receptor 1a (mV1aR); assay: FLIPR Membrane Potential; format: cell-based, marmoset (Callithrix jacchus); conditions: mV1aR expressing cells
Outline: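 CHO-K1 cells stably expressing the species' V1aR were plated at 0.3 million cells/mL and grown overnight. They were loaded with FMP Blue in Locke's buffer (pH 7.4, 2.3 mM CaCl2) for 45 min at 37°C. After 60 s baseline, log concentrations of peptide were added, with all peptides run in parallel on one plate. Reads were ex 530/em 565 nm every 2 s for 200 s.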

[2] = system: non-transfected CHO-K1 cells; conditions: ref 35 (Pierce et al. 2020); cited from earlier work
[3] = system: untransfected CHO-K1 cells; conditions: ref 35 (Pierce et al. 2020); cited from earlier work
[4] = system: membrane hyperpolarization in mV1aR-expressing CHO cells; format: cell-based, Chinese hamster
[5] = system: membrane hyperpolarization in qV1aR-expressing CHO cells; format: cell-based, Chinese hamster
[6] = system: membrane hyperpolarization in hV1aR-expressing CHO cells; format: cell-based, Chinese hamster
[7] = system: intracellular Ca2+ mobilization in qV1aR-expressing CHO cells; format: cell-based, Chinese hamster; conditions: 1 μM final concentration
Outline: (§1)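 Stably receptor-transfected CHO-K1 cells were plated at 0.3 million cells/mL and grown overnight. They were loaded for 60 min at 37°C with 4 μM Fluo-3 AM and 0.04% pluronic acid in Locke's buffer (pH 7.4, 2.3 mM CaCl2, 0.5 mM probenecid), then washed four times. Thapsigargin (1 μM final) was given for 5 min. After 60 s baseline, peptide was added and read at ex 488/em 538 nm every 2 s for 200 s.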

[8] = system: intracellular Ca2+ mobilization in hV1aR-expressing CHO cells; format: cell-based, Chinese hamster; conditions: 1 μM final concentration
Outline: as §1

[9] = system: intracellular Ca2+ mobilization in mV1aR-expressing CHO cells; format: cell-based, Chinese hamster; conditions: 1 μM final concentration
Outline: as §1

N=C(N)NCCC[C@H](NC(=O)[C@@H]1CCCN1C(=O)[C@@H]1CSSC[C@H](N)C(=O)N[C@@H](Cc2ccc(O)cc2)C(=O)N[C@@H](Cc2ccccc2)C(=O)N[C@@H](CCC(N)=O)C(=O)N[C@@H](CC(N)=O)C(=O)N1)C(=O)NCC(N)=O [AVP, Arginine vasopressin]
shape of concentration response curve, membrane hyperpolarization [1]: U-shaped concentration response curve | Ca2+ mobilization [2]: did not mobilize | induced hyperpolarizing response [3]: absence

CC(C)(O)[C@H]1O[C@H]2CC[C@@]3(C)[C@@](O)(CC[C@H]4Cc5c([nH]c6ccccc56)[C@@]43C)C2=CC1=O [paxilline]
effect of pretreatment on AVP and OT-analog induced membrane hyperpolarization [4]: little to no effect | effect on NS-1619-induced membrane hyperpolarization [4]: inhibited | effect on NS-1619-induced membrane hyperpolarization [5]: inhibited | inhibition of AVP or OT-analog induced membrane hyperpolarization [5]: 15-30% | effect of pretreatment on AVP and OT-analog induced membrane hyperpolarization [6]: little to no effect | effect on NS-1619-induced membrane hyperpolarization [6]: inhibited

C/C=C(/C)C(=O)O[C@H]1C(C)=C2[C@H]([C@@H]1OC(=O)CCCCCCC)[C@@](C)(OC(C)=O)C[C@H](OC(=O)CCC)[C@@]1(O)[C@H]2OC(=O)[C@@]1(C)O [thapsigargin]
effect of pretreatment on AVP and OT-analog induced calcium mobilization [7]: blocked | effect of pretreatment on AVP and OT-analog induced calcium mobilization [8]: blocked | effect of pretreatment on AVP and OT-analog induced membrane hyperpolarization [4]: eliminated | effect of pretreatment on AVP and OT-analog induced membrane hyperpolarization [5]: eliminated | effect of pretreatment on AVP and OT-analog induced calcium mobilization [9]: blocked | effect of pretreatment on AVP and OT-analog induced membrane hyperpolarization [6]: eliminated

Clc1ccccc1C(c1ccccc1)(c1ccccc1)n1cccn1 [TRAM-34]
effect of pretreatment on AVP and OT-analog induced membrane hyperpolarization [4]: most effective inhibition | effect on SKA-31-induced membrane hyperpolarization [4]: inhibited | effect of pretreatment on AVP and OT-analog induced membrane hyperpolarization [5]: most effective inhibition | effect on SKA-31-induced membrane hyperpolarization [5]: inhibited | effect of pretreatment on AVP and OT-analog induced membrane hyperpolarization [6]: most effective inhibition | effect on SKA-31-induced membrane hyperpolarization [6]: inhibited

CC(=O)OCOC(=O)CN(CC(=O)OCOC(C)=O)c1ccccc1OCCOc1ccccc1N(CC(=O)OCOC(C)=O)CC(=O)OCOC(C)=O [BAPTA-AM, 1,2-Bis(2-aminophenoxy)ethane-N,N,N′,N′-tetraacetic acid tetrakis (acetoxymethyl ester)]
effect of pretreatment on AVP and OT-analog induced membrane hyperpolarization [4]: blocked | effect of pretreatment on AVP and OT-analog induced membrane hyperpolarization [5]: blocked | effect of pretreatment on AVP and OT-analog induced membrane hyperpolarization [6]: blocked

apamin: selective inhibitor of SKCa channels (CNCKAPETALCARRCQQH-NH2; disulfide 1-11, 3-15; UniProt P01500 28-45, looked up)
inhibition of AVP or OT-analog induced membrane hyperpolarization [4]: ≤ 10% | inhibition of AVP or OT-analog induced membrane hyperpolarization [5]: ≤ 10% | effect on AVP or Pro^8-OT-induced hyperpolarizing response [6]: did not markedly affect | reduction of Leu^8-OT-induced membrane hyperpolarization [6]: ~ 50%

Reference: paper PMC7250216 (Biomedicine & pharmacotherapy = Biomedecine & …, 2020)
